Measurements pooled from the literature.
Protocols differ between the studies behind these lines.
Target: Sodium-dependent noradrenaline transporter (SLC6A2, Homo sapiens, UniProt P23975)

| SMILES | test | conditions | measurement | value |
| --- | --- | --- | --- | --- |
| O[C@@H]1[C@H](O)[C@@H]2C[C@@H]2[C@H]1n1cnc2c(NCCc3ccccc3)nc(C#Cc3ccccc3)nc21 | ligand displacement, radioligand | – | Ki | 2.8 µM |
| CCn1c(-c2nc3ccc(C(=O)N4CCCC(N)C4)cc3n2C)cc2ccccc21 (stereo not drawn) | transporter uptake, inhibitor | – | IC50 | 39.8 µM |
| CCOC(=O)[C@@]12C[C@@H]1[C@@H](n1cnc3c(NC)nc(C#Cc4ccc(Cl)s4)nc31)[C@H](O)[C@@H]2O | ligand displacement, radioligand | cell membranes | Ki | > 8.4 µM |
| CCC(C)C(=O)[C@]12C(=O)[C@](CC=C(C)C)(C[C@H](CC=C(C)C)[C@@]1(C)CCC=C(C)C)C(=O)C(CC=C(C)C)=C2O (stereo partly drawn) | ligand displacement, radioligand | cell membranes | Ki | 7.32 µM |
| CCOC(=O)[C@@]12C[C@@H]1[C@@H](n1ccc3c(NC)nc(C#Cc4ccc(Cl)s4)nc31)[C@H](O)[C@@H]2O | transporter uptake, inhibitor, radiometric | – | IC50 | > 10 µM |
| Clc1ccc(CC2CCN(CCCCn3nnnc3C(c3ccccc3)c3ccccc3)CC2)cc1Cl | transporter uptake, inhibitor | – | IC50 | 0.724 µM |
| CCN(CC)c1ccc(C2Nc3ccc(C(=O)c4ccccc4)cc3NC3=C2C(=O)CC(C)(C)C3)cc1 (stereo not drawn) | cell-free assay, radioligand | – | Ki | 4.86 µM |
| Clc1ccc(C(c2ccccc2)c2nnnn2CCCN2CCC(Cc3ccccc3)CC2)cc1 (stereo not drawn) | transporter uptake, inhibitor | – | IC50 | 0.174 µM |
| CNc1nc(C#Cc2ccc(Cl)s2)nc2c1ncn2[C@H]1[C@H](O)[C@H](O)[C@]2(C(=O)OC)C[C@H]12 | ligand displacement, radioligand | cell membranes | Ki | > 10 µM |
| CCn1c(-c2nc3cc(C(=O)N4CCC[C@@H](N)C4)cc(OC)c3n2C)cc2cccnc21 | transporter uptake, inhibitor | – | IC50 | 31.6 µM |
| CCCCN1CCC(COC(=O)c2ccc(N)c(OCF)c2)CC1 | cell-free assay, radioligand | – | Ki | 1.4 µM |
| Clc1ccc(C(c2ccccc2)c2nnnn2CCCCN2CCC(CCc3ccccc3)CC2)cc1 (stereo not drawn) | transporter uptake, inhibitor | – | IC50 | 0.424 µM |
| CNC(=O)[C@@]12C[C@@H]1[C@@H](n1cnc3c(NCc4cccc(Cl)c4)nc(C#Cc4ccccc4)nc31)[C@H](O)[C@@H]2O | ligand displacement, radioligand | – | Ki | 3.16 µM |
| Clc1ccc(C(c2ccc(Cl)cc2)c2nnnn2CCCCN2CCC(Cc3ccccc3)CC2)cc1 | transporter uptake, inhibitor | – | IC50 | 0.469 µM |
| OCCCN1CC[C@@H]2C[C@H]1c1cc(-c3ccc(C(F)(F)F)cc3)ccc12 | ligand displacement, radioligand | – | Ki | 0.405 µM |
